≈ marks a conversion by molar mass, not a printed value.
Legend:
Type in all cases: functional
Staphylococcus aureus [1] = assay: Antimicrobial activity against erythromycin-susceptible Staphylococcus aureus ATCC 29213 incubated in CAMHB medium for 20 hrs by two-fold microbroth dilution method; conditions: ATCC 29213, 20 h
In short: (§1)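 Clinical isolates and ATCC strains, purified by plate activation and used fresh; inoculum about 5×10^5 CFU/ml final. Grown in CAMHB at 35 °C for 20 h.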

Staphylococcus aureus [2] = assay: Antimicrobial activity against inducibly erythromycin-resistant Staphylococcus aureus PU32 expressing i-ermA incubated in CAMHB medium for 20 hrs by two-fold microbroth dilution method; conditions: PU32, 20 h
In short: (§2)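 Purified fresh Staphylococcus isolate at about 5×10^5 CFU/ml final in CAMHB, 35 °C for 20 h. […] Each run included ATCC strains and reference antibiotics as QC, plus an antibiotic-free growth control.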

Streptococcus pneumoniae [3] = assay: Antimicrobial activity against erythromycin-susceptible Streptococcus pneumoniae ATCC 49619 incubated in CAMHB medium for 20 to 24 hrs by two-fold microbroth dilution method
Staphylococcus aureus [4] = assay: Antimicrobial activity against constitutively erythromycin resistant Staphylococcus aureus PU20 expressing c-ermC incubated in CAMHB medium for 20 hrs by two-fold microbroth dilution method; conditions: PU20, 20 h; in short: as §2
[5] = tested on: Staphylococcus epidermidis; assay: Antimicrobial activity against Staphylococcus epidermidis E1 incubated in CAMHB medium for 20 hrs by two-fold microbroth dilution method; conditions: E1, 20 h; in short: as §1
Streptococcus pneumoniae [6] = assay: Antimicrobial activity against mef-encoded erythromycin resistant Streptococcus pneumoniae PU09 incubated in CAMHB medium for 20 to 24 hrs by two-fold microbroth dilution method
Streptococcus pyogenes [7] = assay: Antimicrobial activity against erythromycin-susceptible Streptococcus pyogenes A3 incubated in CAMHB medium for 20 to 24 hrs by two-fold microbroth dilution method
Staphylococcus aureus [8] = assay: Antimicrobial activity against inducibly erythromycin resistant Staphylococcus aureus PU64 expressing i-ermA incubated in CAMHB medium for 20 hrs by two-fold microbroth dilution method; conditions: PU64, 20 h; in short: as §2
Streptococcus pneumoniae [9] = assay: Antimicrobial activity against constitutively erythromycin resistant Streptococcus pneumoniae PU27 expressing c-erm incubated in CAMHB medium for 20 to 24 hrs by two-fold microbroth dilution method
In short: (§3)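 Purified fresh Streptococcus isolate at about 5×10^5 CFU/ml final in CAMHB with 5% horse serum, 35 °C for 20–24 h. […] Each run included ATCC strains and reference antibiotics as QC, plus an antibiotic-free growth control.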

Streptococcus pyogenes [10] = assay: Antimicrobial activity against constitutively erythromycin resistant Streptococcus pyogenes A2 expressing c-erm incubated in CAMHB medium for 20 to 24 hrs by two-fold microbroth dilution method; in short: as §3
Haemophilus influenzae [11] = assay: Bactericidal activity against azithromycin-susceptible Haemophilus influenzae ATCC 49247 assessed as reduction in colony formation incubated in HTM broth medium for 20 to 24 hrs followed by 24 hrs subculturing in the medium without test compound
Haemophilus influenzae [12] = assay: Antimicrobial activity against azithromycin-susceptible Haemophilus influenzae ATCC 49247 incubated in HTM broth medium for 20 to 24 hrs by two-fold microbroth dilution method
Streptococcus pneumoniae [13] = assay: Bactericidal activity against mef-encoded erythromycin resistant Streptococcus pneumoniae PU09 assessed as reduction in colony formation incubated in CAMHB medium for 20 to 24 hrs followed by 24 hrs subculturing in the medium without test compound
Streptococcus pneumoniae [14] = assay: Ratio of MBC to MIC for erythromycin-susceptible Streptococcus pneumoniae ATCC 49619
Streptococcus pneumoniae [15] = assay: Bactericidal activity against erythromycin-susceptible Streptococcus pneumoniae ATCC 49619 assessed as reduction in colony formation incubated in CAMHB medium for 20 to 24 hrs followed by 24 hrs subculturing in the medium without test compound
Haemophilus influenzae [16] = assay: Ratio of MBC to MIC for azithromycin-susceptible Haemophilus influenzae ATCC 49247
Staphylococcus aureus [17] = assay: Antimicrobial activity against constitutively erythromycin resistant and methicillin resistant Staphylococcus aureus PU20 expressing c-ermC incubated in CAMHB medium for 20 hrs by two-fold microbroth dilution method; conditions: PU20, 20 h
In short: (§4)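 Purified fresh Staphylococcus isolate at about 5×10^5 CFU/ml final in CAMHB, 35 °C for 20 h. Each run included ATCC strains and reference antibiotics as QC, plus an antibiotic-free growth control.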

Staphylococcus aureus [18] = assay: Bactericidal activity against inducibly erythromycin-resistant and methicillin resistant Staphylococcus aureus PU32 expressing i-ermA assessed as reduction in colony formation incubated in CAMHB medium for 20 hrs followed by 24 hrs subculturing in the medium without test compound
Streptococcus pyogenes [19] = assay: Antimicrobial activity against inducibly erythromycin resistant Streptococcus pyogenes 01-968 expressing i-ermA incubated in CAMHB medium for 20 to 24 hrs by two-fold microbroth dilution method
Staphylococcus aureus [20] = assay: Antimicrobial activity against inducibly erythromycin-resistant and methicillin resistant Staphylococcus aureus PU32 expressing i-ermA incubated in CAMHB medium for 20 hrs by two-fold microbroth dilution method; conditions: PU32, 20 h; in short: as §4
Streptococcus pyogenes [21] = assay: Bactericidal activity against inducibly erythromycin resistant Streptococcus pyogenes 01-968 expressing i-ermA assessed as reduction in colony formation incubated in CAMHB medium for 20 to 24 hrs followed by 24 hrs subculturing in the medium without test compound
Streptococcus pneumoniae [22] = assay: Ratio of MBC to MIC for mef-encoded erythromycin resistant Streptococcus pneumoniae PU09
Streptococcus pyogenes [23] = assay: Ratio of MBC to MIC for inducibly erythromycin resistant Streptococcus pyogenes 01-968 expressing i-ermA
Staphylococcus aureus [24] = assay: Bactericidal activity against constitutively erythromycin resistant and methicillin-resistant Staphylococcus aureus PU20 expressing c-ermC assessed as reduction in colony formation incubated in CAMHB medium for 20 hrs followed by 24 hrs subculturing in the medium without test compound

Structure (SMILES)	MIC (Staphylococcus aureus [1]) [µg/mL]	MIC (Staphylococcus aureus [2]) [µg/mL]	MIC (Streptococcus pneumoniae [3]) [µg/mL]	MIC (Staphylococcus aureus [4]) [µg/mL]	MIC [5] [µg/mL]	MIC (Streptococcus pneumoniae [6]) [µg/mL]	MIC (Streptococcus pyogenes [7]) [µg/mL]	MIC (Staphylococcus aureus [8]) [µg/mL]	MIC (Streptococcus pneumoniae [9]) [µg/mL]	MIC (Streptococcus pyogenes [10]) [µg/mL]	MBC (Haemophilus influenzae [11]) [µg/mL]	MIC (Haemophilus influenzae [12]) [µg/mL]	MBC (Streptococcus pneumoniae [13]) [µg/mL]	Ratio (Streptococcus pneumoniae [14])	MBC (Streptococcus pneumoniae [15]) [µg/mL]	Ratio (Haemophilus influenzae [16])	MIC (Staphylococcus aureus [17]) [µg/mL]	MBC (Staphylococcus aureus [18]) [µg/mL]	MIC (Streptococcus pyogenes [19]) [µg/mL]	MIC (Staphylococcus aureus [20]) [µg/mL]	other results
C=CCO/N=C1\[C@H](C)C[C@@](C)(OC)[C@H](O[C@@H]2O[C@H](C)C[C@H](N(C)C)[C@H]2O)[C@@H](C)[C@H](OCC#Cc2cccnc2N)[C@@H](C)C(=O)O[C@H](CC)[C@@]2(C)OC(=O)O[C@@H]2[C@H]1C	64 (≈ 79.9 µM)	256 (≈ 320 µM)	4 (≈ 4.99 µM)	256 (≈ 320 µM)	256 (≈ 320 µM)	8 (≈ 9.99 µM)	4 (≈ 4.99 µM)	64 (≈ 79.9 µM)	32 (≈ 40 µM)	64 (≈ 79.9 µM)											
C=CCO/N=C1\[C@H](C)C[C@@](C)(OC)[C@H](O[C@@H]2O[C@H](C)C[C@H](N(C)C)[C@H]2O)[C@@H](C)[C@H](OCC#Cc2ccnc(N)c2)[C@@H](C)C(=O)O[C@H](CC)[C@@]2(C)OC(=O)O[C@@H]2[C@H]1C	64 (≈ 79.9 µM)	256 (≈ 320 µM)	4 (≈ 4.99 µM)	256 (≈ 320 µM)	256 (≈ 320 µM)	8 (≈ 9.99 µM)	4 (≈ 4.99 µM)	256 (≈ 320 µM)	64 (≈ 79.9 µM)	128 (≈ 160 µM)											
CC[C@H]1OC(=O)[C@H](C)[C@@H](OC(=O)NCCCc2cncc(N)c2)[C@H](C)[C@@H](O[C@@H]2O[C@H](C)C[C@H](N(C)C)[C@H]2O)[C@](C)(OC)C[C@@H](C)/C(=N\OC)[C@H](C)[C@H]2OC(=O)O[C@@]21C			0.25 (≈ 0.304 µM)			4 (≈ 4.87 µM)					256 (≈ 311 µM)	256 (≈ 311 µM)	8 (≈ 9.73 µM)	2	0.5 (≈ 0.608 µM)	1					
CC[C@H]1OC(=O)[C@H](C)[C@@H](OC(=O)CCNC/C=C/c2cccnc2)[C@H](C)[C@@H](O[C@@H]2O[C@H](C)C[C@H](N(C)C)[C@H]2O)[C@](C)(OC)C[C@@H](C)/C(=N\OC)[C@H](C)[C@H]2OC(=O)O[C@@]21C			1 (≈ 1.2 µM)			2 (≈ 2.4 µM)					256 (≈ 307 µM)	256 (≈ 307 µM)	2 (≈ 2.4 µM)	2	2 (≈ 2.4 µM)	1	> 256	> 256	8 (≈ 9.6 µM)	128 (≈ 154 µM)	MBC (Streptococcus pyogenes [21]): > 64 µg/mL; Ratio (Streptococcus pneumoniae [22]): 1; Ratio (Streptococcus pyogenes [23]): >8
CC[C@H]1OC(=O)[C@H](C)[C@@H](OC(=O)CCNCCNc2cc3c(=O)c(C(=O)O)cn(C4CC4)c3cc2Cl)[C@H](C)[C@@H](O[C@@H]2O[C@H](C)C[C@H](N(C)C)[C@H]2O)[C@](C)(OC)C[C@@H](C)/C(=N\OC)[C@H](C)[C@H]2OC(=O)O[C@@]21C			2 (≈ 1.96 µM)			8 (≈ 7.84 µM)					128 (≈ 125 µM)	128 (≈ 125 µM)	8 (≈ 7.84 µM)	2	4 (≈ 3.92 µM)	1	> 256	> 256	16 (≈ 15.7 µM)	256 (≈ 251 µM)	MBC (Streptococcus pyogenes [21]): 32 µg/mL (≈ 31.4 µM); Ratio (Streptococcus pneumoniae [22]): 1; Ratio (Streptococcus pyogenes [23]): 2
C=CCO/N=C1\[C@H](C)C[C@@](C)(OC)[C@H](O[C@@H]2O[C@H](C)C[C@H](N(C)C)[C@H]2O)[C@@H](C)[C@H](OCC#Cc2cncc(N)c2)[C@@H](C)C(=O)O[C@H](CC)[C@@]2(C)OC(=O)O[C@@H]2[C@H]1C	64 (≈ 79.9 µM)	256 (≈ 320 µM)	4 (≈ 4.99 µM)	256 (≈ 320 µM)	256 (≈ 320 µM)	8 (≈ 9.99 µM)	4 (≈ 4.99 µM)	128 (≈ 160 µM)	128 (≈ 160 µM)	128 (≈ 160 µM)											
CC[C@H]1OC(=O)[C@H](C)[C@@H](O[C@H]2C[C@@](C)(OC)[C@@H](O)[C@H](C)O2)[C@H](C)[C@@H](O[C@@H]2O[C@H](C)C[C@H](N(C)C)[C@H]2O)[C@](C)(O)C[C@@H](C)CN(C)[C@H](C)[C@@H](O)[C@]1(C)O [AZITHROMYCIN]	2 (≈ 2.67 µM)	> 256	0.25 (≈ 0.334 µM)	> 256	> 256	16 (≈ 21.4 µM)	0.25 (≈ 0.334 µM)	> 256	64 (≈ 85.4 µM)	128 (≈ 171 µM)											
C=CCO/N=C1\[C@H](C)C[C@@](C)(OC)[C@H](O[C@@H]2O[C@H](C)C[C@H](N(C)C)[C@H]2O)[C@@H](C)[C@H](O)[C@@H](C)C(=O)O[C@H](CC)[C@@]2(C)OC(=O)O[C@@H]2[C@H]1C	128 (≈ 191 µM)	> 256	8 (≈ 11.9 µM)	> 256	> 256	16 (≈ 23.9 µM)	16 (≈ 23.9 µM)	> 256	128 (≈ 191 µM)	128 (≈ 191 µM)											
C=CCO/N=C1\[C@H](C)C[C@@](C)(OC)[C@H](O[C@@H]2O[C@H](C)C[C@H](N(C)C)[C@H]2O)[C@@H](C)[C@H](OCC#Cc2cncnc2)[C@@H](C)C(=O)O[C@H](CC)[C@@]2(C)OC(=O)O[C@@H]2[C@H]1C	64 (≈ 81.3 µM)	128 (≈ 163 µM)	4 (≈ 5.08 µM)	256 (≈ 325 µM)	256 (≈ 325 µM)	4 (≈ 5.08 µM)	4 (≈ 5.08 µM)	256 (≈ 325 µM)	64 (≈ 81.3 µM)	64 (≈ 81.3 µM)											
CC[C@H]1OC(=O)[C@H](C)[C@@H](OC(=O)CCNCCCc2ccc3c(c2)c(=O)c(C(=O)O)cn3C2CC2)[C@H](C)[C@@H](O[C@@H]2O[C@H](C)C[C@H](N(C)C)[C@H]2O)[C@](C)(OC)C[C@@H](C)/C(=N\OC)[C@H](C)[C@H]2OC(=O)O[C@@]21C			0.5 (≈ 0.508 µM)			4 (≈ 4.06 µM)					256 (≈ 260 µM)	128 (≈ 130 µM)	4 (≈ 4.06 µM)	2	1 (≈ 1.02 µM)	2	128 (≈ 130 µM)	> 256	32 (≈ 32.5 µM)	128 (≈ 130 µM)	MBC (Staphylococcus aureus [24]): > 256 µg/mL; MBC (Streptococcus pyogenes [21]): 32 µg/mL (≈ 32.5 µM); Ratio (Streptococcus pneumoniae [22]): 1; Ratio (Streptococcus pyogenes [23]): 1
